KCNK3 block – human KCNK3 channel inhibition, primary screen; O14649; CHO-KCNK3 thallium flux, FluxOR fluorescence; stronger effect = lower value; B-score at 10 µM; hit rate 0.84% among 340,000; AID 602410;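 active = B-score under library mean minus 4 SD, starting fluorescence ratio at most library mean plus 5 SD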;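 note: more negative B-score means stronger inhibition of thallium flux through KCNK3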
KCNQ1 block – human KCNQ1 channel inhibition. P51787. CHO-K1 KCNQ1, FluxOR thallium flux fluorescence; stronger effect = higher value. B-score at 10 µM. hit rate 1.3% among 310,000. AID 2642;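 active = compounds whose thallium flux B-score, printed positive for inhibition, exceeds three library SD while starting fluorescence stays within three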;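 note: channel opened by potassium depolarization with thallium stimulus after 20 min compound exposure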
hERG protect – shields human hERG channel from block by proarrhythmic agents | Q12809 | AID 1511 | activation (rescue from dofetilide block), less the hit threshold, % at 10 µM | hit rate 0.51% among 310,000 | CHO-hERG, FluxOR thallium flux, dofetilide IC70 present;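 active = activation above the mean of controls blocked by dofetilide plus 5 SD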;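 note: thallium influx through hERG after potassium depolarization seen as dye fluorescence rise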
KCNQ1 pot – human KCNQ1 channel potentiation or activation; P51787; CHO-K1 KCNQ1, thallium flux FluxOR fluorescence; stronger effect = higher value; B-score at 10 µM; hit rate 0.35% among 310,000; AID 2648;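 active = fluorescence ratio B-score, a plate-corrected score, at least three library SD, with initial intensity B-score within 5 SD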
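Test system: CHO-K1 cells stably expressing KCNQ1 / Medium: assay buffer / Also added: depolarizing K+/Tl+ stimulus, K2SO4 and Tl2SO4 each 12.5 mM in 5x stock / Incubation: 90 min dye loading and 20 min compound exposure, both at room temperature / Signal: thallium influx via FluxOR fluorescence, kinetic imaging / Evaluation: B score of baseline-normalized fluorescence ratio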
KCNK9 inh – inhibitors of human KCNK9 two-pore domain potassium channel. HEK293 KCNK9, FluxOR thallium flux fluorescence; stronger effect = lower value. B-score at 10 µM. AID 488922. hit rate 1.2% among 310,000. Q9NPC2;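 active = ratio B-score over 3 SD below the library mean, with starting fluorescence within 5 SD of its mean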;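 note: negative B-score means less thallium flux so channel inhibition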
Kir21 inh – inhibitors of mouse Kir2.1 inward-rectifier potassium channel. B-score at 10 µM. HEK293-Kir2.1, FluxOR thallium flux fluorescence; stronger effect = lower value. hit rate 0.85% among 310,000. P35561;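 active = fluorescence ratio B-score at or below minus 3 SD of library scores, with starting-brightness B-score within 2 SD, cut at about -4.2 in these data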;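 note: channel flux triggered by added potassium and thallium sulfate stimulus; B-score of peak minus minimum fluorescence over baseline after thallium stimulus; more negative B-score means stronger Kir2.1 block with less thallium influx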
The depositor's hits bear a star; i = inactive; . = no result shown. A selection: hits, their analogues and other compounds. The true share with any hit is near 3.7%.

SMILES	KCNK3 block	KCNQ1 block	hERG protect	KCNQ1 pot	KCNK9 inh	Kir21 inh
COc1cc(NS(=O)(=O)c2ccc(-c3ccc(=O)[nH]n3)o2)cc(OC)c1OC	i	i	-9	i	i	-0.06
CC1CCCC(NC(=O)CNC(=S)N(Cc2ccccc2)Cc2cccs2)C1C (centres undefined)	i	9*	-10	i	i	0.22
CC1c2ccsc2CCN1S(=O)(=O)c1ccccc1 (centres undefined)	i	i	-15	i	i	-6.8*
O=C(OCc1ccccc1)c1cccc(-c2nnc(-c3ccccc3)o2)c1	i	i	-34	i	i	-0.52
CC(C)c1ccc(N=C2N=C(N)c3ccccc32)cc1	i	i	-10	i	i	-4.5*
Cc1ccc(/C=c2\sc3n(c2=O)CN(c2ccc(Br)cc2)CN=3)o1	i	i	-3	i	i	1
CC(=O)NC12CC3CC(C1)CC(C(=O)Oc1ccc(N(C)S(=O)(=O)c4cc(C)ccc4C)cc1)(C3)C2	i	6*	-8	i	i	1.1
O=C(NC(=S)N1CCc2ccccc21)c1ccc(Br)o1	i	i	12*	81*	i	-0.42
Clc1ncnc2scc(-c3ccc(Br)cc3)c12	i	i	-9	i	i	-2.8
COc1ccc(S(=O)(=O)NCCC(C)C)cc1C	i	i	-11	i	i	0.7
CCCc1ccc2oc(C(=O)N3CCN(CCC(N)=O)CC3)c(C)c2c1	i	i	-5	i	i	2.1
S=c1[nH]c(-c2ccccc2)cn1/N=C/c1cccc2ccccc12	i	i	69*	14*	i	1.4
O=C(Nc1nc(=S)ss1)c1ccc(Cl)cc1Cl	i	i	41*	15*	i	-2.7
Cc1ccc(Nc2cc(Cl)nc(N)n2)c([N+](=O)[O-])c1	i	.	.	.	.	.
Cc1cccc2c1cnn2C(=O)CCC(=O)N1CCC(C)CC1	i	i	-5	i	i	0.27
NC(=O)C1=C(N=C2CCCCC2)CCCC1	i	.	.	.	.	.
Cc1ccc(SCCOCCN2CCc3ccccc3C2)cc1	i	i	-12	i	i	-4.6*
COc1ccc(C(=O)CC(=O)C(=O)Nc2ccc(Cl)cc2)cc1	i	i	13*	i	i	-0.34
O=C(COc1ccccc1)N=C1SC2CS(=O)(=O)CC2N1c1ccc(F)cc1F (centres undefined)	i	i	-6	i	i	0.23
COc1ccc(Cl)cc1S(=O)(=O)N1CCN=C1Cc1ccccc1	i	i	-10	i	i	-5.1*
CC(=O)Oc1ccc(C(c2ccc(OC(C)=O)cc2)c2ccccn2)cc1	i	i	-5	i	i	-4.3*
NCC(c1ccccc1Cl)c1c[nH]c2ccccc12 (centres undefined)	i	i	-5	i	i	-0.73
CCCCN(CCCC)S(=O)(=O)c1ccc2oc(C(=O)N3CCOCC3)c(C)c2c1	i	i	-10	i	i	-4.8*
CCCCOc1cc(=O)[nH]c(=O)[nH]1	i	i	4.7*	i	i	2
CC(=O)N(C)c1ccc(OCC(O)COc2ccc(N(C)C(C)=O)cc2)cc1	i	i	-6	i	i	-0.03
SMILES	KCNK3 block	KCNQ1 block	hERG protect	KCNQ1 pot	KCNK9 inh	Kir21 inh
O=C(NC1CCCC1)C(c1cccnc1)N(C(=O)c1ccco1)c1ccc(F)cc1 (centres undefined)	i	i	-23	i	i	-0.6
CCOC(=O)c1cc(-c2ccccc2)sc1NC(=O)C(C)Sc1nnc(C)s1 (centres undefined)	i	i	-9	i	-7*	-1
O=[N+]([O-])c1ccc2nc(C3CCCCC3)[nH]c2c1	i	i	-15	i	i	1.2
Cc1cc(C)c(C)c(S(=O)(=O)Nc2cccc(S(=O)(=O)Nc3ccccc3C(=O)O)c2)c1C	i	.	.	.	.	.
COc1cccc(NC(=O)CCS(=O)(=O)c2cc3c(cc2Cl)NC(=O)CO3)c1	i	i	-11	i	i	1.4
COc1ccc(-c2nc(CS(=O)CC(=O)NCc3ccc4c(c3)OCO4)c(C)o2)cc1OC (centres undefined)	i	i	-16	i	i	-0.3
COc1ccccc1C(=O)NCC(=O)N/N=C/c1cc(Br)ccc1OCc1ccccc1	i	i	-18	i	-7.6*	0.22
Cc1cccc(NC(=S)c2nc3ccccc3s2)c1	i	i	43*	10*	i	-2
CCn1nc(NS(=O)(=O)c2ccc([N+](=O)[O-])cc2)c2cc3cccc(C)c3nc21	i	9*	-7	i	i	2.9
CC(C)(C)NC(=O)CN(Cc1cccs1)C(=O)CN1C(=O)C(=O)c2ccccc21	i	i	-9	i	i	0.22
CCOc1ccc(C(CC(=O)O)NC(=O)C(c2ccccc2)c2ccccc2)cc1OC (centres undefined)	i	.	.	.	.	.
C/C(=N\NC(=O)c1cc2ccccc2cc1O)c1ccc(C)o1	i	i	8.9*	26*	i	-0.01
Cn1ccnc1C(=O)Cc1ccc([N+](=O)[O-])cc1	i	i	-7	i	i	-0.24
COc1ccc(CCNc2oc(COc3ccc(Br)cc3)nc2C#N)cc1OC	-12*	i	-20	i	-8.1*	-0.11
C/C(=N\NC(=O)CN1CCN(S(=O)(=O)c2ccc(C)cc2)CC1)c1ccc(O)cc1	i	i	-5	i	i	0.6
CC(C)(C)OC(=O)N1CCC(C(=O)Nc2cccc(C(=O)N3CCCCC3)c2)CC1	i	.	.	.	.	.
COc1ccc2nc(N=Nc3ccc(O)c4ccccc34)sc2c1	i	i	11*	18*	i	-3.2
Cc1ccc(Nc2cc(C)nn2-c2nc(C)cc(=O)[nH]2)cc1	i	i	20*	32*	i	0
S=c1nc(-c2ccc(Br)cc2)[nH]c2ccccc12	i	i	32*	111*	i	1.2
CC(c1ccccc1C(O)(c1ccccc1)c1ccccc1)N(C)C (centres undefined)	i	i	-2	14*	i	-6.2*
CN(C)CCCN(C(=O)c1sc2ccccc2c1Cl)c1nc2ccc(F)cc2s1	i	i	-28	i	i	-2.9
COc1ccc(C)cc1Nc1nc(N)c2ccccc2n1	i	i	-8	i	i	-4.9*
O=C(COC(=O)c1ccncc1)Nc1cccc2ccccc12	-8.8*	.	.	.	.	.
CC(CCc1ccco1)N(C)S(=O)(=O)c1csc(C(N)=O)c1 (centres undefined)	i	i	-3	i	i	-1

From PubChem BioAssay
